Test results: ChEMBL document CHEMBL1671645, “Pharmacokinetics and absorption of posaconazole oral suspension under various gastric conditions in healthy volunteers” (Antimicrob Agents Chemother, 2009)

Experiments:
Homo sapiens [1] = assay: Toxicity in healthy human assessed as adverse events at 400 mg administered as single dose suspension after 20 mins after consumption of high fat meal; type: organism-based; conditions: in vivo
Method in brief: (§1)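 Healthy volunteers monitored for adverse events, vital signs, clinical laboratory values and 12-lead ECG. Adverse events tabulated by body system or organ class and severity and summarized by treatment across the crossover regimens.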

Homo sapiens [2] = assay: Apparent total body clearance in healthy human at 400 mg BID, po administered as suspension for 7 days coadministered with nutritional supplement; type: ADME, organism-based; conditions: in vivo, 168 h
Method in brief: (§2)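 Twelve healthy subjects took oral suspension for 7 days as 400 mg BID or 200 mg QID, either fasting or with a Boost-type nutritional supplement, in a crossover with 14–21 day washouts. Nonfat snacks of 800 cal/day or less were allowed. Plasma was sampled 0–168 h after the day-7 morning dose only and analysed by LC-MS/MS. AUC is AUC_τ, normalized to dose.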

[3] = AUC in fasted healthy human at 400 mg administered as single dose suspension after 20 mins after consumption of high fat meal; type: ADME, organism-based; set-up: dose 400 mg; conditions: plasma
Method in brief: (§3)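 In a crossover of 12 healthy subjects, each took a single 400 mg oral suspension dose 5 min before, midway through (about 10 min into a 20-min meal), or 20 min after a high-fat meal of about 50 g fat. Plasma was drawn 0–168 h and measured by LC-MS/MS. Parameters are noncompartmental, with AUC to the last measurable time.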

Homo sapiens [4] = assay: Toxicity in healthy human assessed as headache at 200 mg QID, po administered as suspension for 7 days coadministered with nutritional supplement; type: organism-based; conditions: in vivo, 168 h
Method in brief: (§4)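 Healthy volunteers (n = 12) took oral posaconazole suspension (40 mg/ml) for 7 days in a four-way randomized crossover with a 14- to 21-day washout. Subjects stayed fasted throughout, with nonfat snacks up to 800 cal/day allowed. Where given, Boost was taken with each dose. Safety covered adverse events, vital signs, clinical labs and 12-lead ECG, with AEs tabulated by body system and severity per treatment.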

Homo sapiens [5] = assay: Toxicity in healthy human assessed as adverse events at 400 mg administered as single dose suspension 5 mins before consumption of high fat meal; type: organism-based; conditions: in vivo; method in brief: as §1
[6] = Apparent volume of distribution in fasted healthy human at 400 mg administered as single dose suspension after consumption of high fat meal; type: ADME, organism-based; conditions: in vivo, read-out: Vc/F; method in brief: as §3
[7] = Cmax in fasted healthy human plasma at 400 mg administered as single dose suspension coadministered with acidic carbonated beverage; type: ADME, organism-based; set-up: dose 400 mg
Method in brief: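 This was a four-way crossover in 12 healthy subjects with 7–10 day washouts. Each took one fasting 400 mg oral suspension dose, with 12 oz ginger ale and/or esomeprazole 40 mg once each morning on days −2 to 1, with dosing on day 1. Plasma was sampled 0–168 h and measured by LC-MS/MS (LLOQ 5.00 ng/ml). Analysis was noncompartmental, with CL/F = dose/AUC_I and V/F = (CL/F)/K.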

[8] = Apparent volume of distribution in fasted healthy human at 400 mg administered as single dose suspension after 20 mins after consumption of high fat meal; type: ADME, organism-based; conditions: in vivo, po; method in brief: as §3
Homo sapiens [9] = assay: Toxicity in healthy human assessed as adverse events at 400 mg administered as single dose suspension coadministered with nutritional supplement and 4 mg loperamide as two 2 mg tablets; type: organism-based; conditions: in vivo; method in brief: as §1
Homo sapiens [10] = assay: Apparent total body clearance in fasted healthy human at 200 mg QID, po administered as suspension for 7 days; type: ADME, organism-based; conditions: in vivo, 168 h; method in brief: as §2
[11] = Apparent total body clearance in healthy human at 400 mg administered as single dose suspension coadministered with nutritional supplement and 4 mg loperamide as two 2 mg tablets; type: ADME, organism-based; conditions: in vivo, po
Method in brief: (§5)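 A three-way crossover in 13 healthy subjects gave one 400 mg oral suspension dose with a nutritional supplement, either alone, with metoclopramide 10 mg orally three times daily on the day before and the day of dosing, or with a single 4 mg dose of loperamide. Plasma was taken 0–168 h for LC-MS/MS. Analysis was noncompartmental.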

[12] = Cmax in fasted healthy human plasma at 400 mg administered as single dose suspension after 20 mins after consumption of high fat meal; type: ADME, organism-based; set-up: dose 400 mg; method in brief: as §3
Homo sapiens [13] = assay: Toxicity in healthy human assessed as headache at 400 mg BID, po administered as suspension for 7 days; type: organism-based; conditions: in vivo, 168 h; method in brief: as §4
[14] = Cmax in healthy human plasma at 400 mg administered as single dose suspension coadministered with nutritional supplement and 4 mg loperamide as two 2 mg tablets; type: ADME, organism-based; set-up: dose 400 mg; conditions: po
Method in brief: (§6)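 Oral suspension (40 mg/ml) single dose with nutritional supplement plus loperamide 4 mg single dose, healthy volunteers, three-way crossover with 7–10-day washout. EDTA plasma drawn predose and 1–168 h postdose. LC-MS/MS assay (LLOQ 5.00 ng/ml). Noncompartmental parameters; Tmax reported as median (range).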

[15] = Tmax in healthy human at 400 mg administered as single dose suspension coadministered with nutritional supplement and 4 mg loperamide as two 2 mg tablets; type: ADME, organism-based; conditions: in vivo; method in brief: as §6
[16] = Tmax in fasted healthy human at 400 mg administered as single dose suspension coadministered with acidic carbonated beverage and proton pump inhibitor; type: ADME, organism-based; conditions: in vivo
Method in brief: (§7)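 Single oral suspension dose in fasting healthy volunteers, alone, with 12 oz ginger ale, after esomeprazole 40 mg once each morning days −2 to 1, or both; four-way crossover, 7–10-day washout. EDTA plasma 0–168 h. LC-MS/MS (LLOQ 5.00 ng/ml). t1/2 = ln(2)/K from terminal log-linear regression; Tmax median.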

[17] = Apparent total body clearance in fasted healthy human at 400 mg administered as single dose suspension; type: ADME, organism-based; conditions: in vivo
[18] = Apparent volume of distribution in healthy human at 400 mg administered as single dose suspension coadministered with nutritional supplement; type: ADME, organism-based; conditions: in vivo; method in brief: as §5
[19] = Half life in fasted healthy human at 400 mg administered as single dose suspension coadministered with acidic carbonated beverage and proton pump inhibitor; type: ADME, organism-based; conditions: in vivo; method in brief: as §7
Homo sapiens [20] = assay: Toxicity in healthy human assessed as fatigue at 400 mg administered as single dose suspension coadministered with nutritional supplement; type: organism-based; conditions: in vivo
Method in brief: (§8)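 Three-way randomized crossover in 13 healthy volunteers with a 7- to 10-day washout. Each period was one 400-mg oral posaconazole suspension dose with a nutritional supplement. Metoclopramide 10 mg was given orally three times daily on the day before and the day of dosing; loperamide was a single 4 mg. Safety was assessed from adverse events, tabulated by body system and severity per treatment.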

[21] = Apparent volume of distribution in healthy human at 400 mg administered as single dose suspension coadministered with nutritional supplement and 10 mg metoclopramide; type: ADME, organism-based; conditions: in vivo, po, read-out: Vc/F; method in brief: as §5
Homo sapiens [22] = assay: Toxicity in healthy human assessed as nausea at 400 mg administered as single dose suspension coadministered with nutritional supplement and 10 mg metoclopramide; type: organism-based; conditions: in vivo; method in brief: as §8
Homo sapiens [23] = assay: Toxicity in healthy human assessed as nausea at 400 mg administered as single dose suspension coadministered with nutritional supplement; type: organism-based; conditions: in vivo; method in brief: as §8
[24] = Half life in fasted healthy human at 400 mg administered as single dose suspension 5 mins before consumption of high fat meal; type: ADME, organism-based; conditions: in vivo
Method in brief: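 Single oral suspension dose in healthy volunteers while fasting, 5 min before, midway through (about 10 min into a 20-min meal), or 20 min after a high-fat meal (approx 50 g fat); four-way crossover, 7–10-day washout. Plasma 0–168 h by LC-MS/MS (LLOQ 5.00 ng/ml). t1/2 = ln(2)/K; Tmax median.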

[25] = Half life in fasted healthy human at 400 mg administered as single dose suspension coadministered with acidic carbonated beverage; type: ADME, organism-based; conditions: in vivo; method in brief: as §7
[26] = Apparent total body clearance in fasted healthy human at 400 mg administered as single dose suspension 5 mins before consumption of high fat meal; type: ADME, organism-based; conditions: in vivo; method in brief: as §3

CC[C@@H]([C@H](C)O)n1ncn(-c2ccc(N3CCN(c4ccc(OC[C@@H]5CO[C@@](Cn6cncn6)(c6ccc(F)cc6F)C5)cc4)CC3)cc2)c1=O [POSACONAZOLE]
Activity (Homo sapiens [1]): 25%
CL/F (Homo sapiens [2]): 33.9 L/h
AUC at 20 min [3]: 21000 ng·h/mL
Activity (Homo sapiens [4]): 25%
Activity (Homo sapiens [5]): 25%
Vd/F [6]: 757 L
Cmax [7]: 286 ng/mL
Vd/F [8]: 757 L
Activity (Homo sapiens [9]): 38%
CL/F (Homo sapiens [10]): 21.2 L/h
CL/F [11]: 743 mL/min
Cmax [12]: 544 ng/mL
Activity (Homo sapiens [13]): 25%
Cmax [14]: 294 ng/mL
Tmax [15]: 5 h
Tmax [16]: 6 h
CL/F [17]: 1830 mL/min
Vd/F [18]: 1660 L
half-life [19]: 27.8 h
Activity (Homo sapiens [20]): 15%
Vd/F [21]: 2280 L
Activity (Homo sapiens [22]): 23%
Activity (Homo sapiens [23]): 23%
half-life [24]: 23.9 h
half-life [25]: 25.2 h
CL/F [26]: 957 mL/min
